Experimental data as given in PMC11865470 (Communications Biology, 2025).
Entries after “also recorded” stand apart in the source; their conditions may differ.

Tests used:
CaV2.2 = CaV2.2 (Rattus norvegicus, UniProt Q02294); test: whole-cell patch-clamp, off-target channel, 10 μM compound; format: cell-based; conditions: for sensitivity of channel to compound: vs 0.1% DMSO
Outline: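 CaV channels in transfected HEK293T cells, whole-cell. Pipette (mM): 120 CsMeSO3, 2 Mg-ATP, 11 EGTA, 10 HEPES, pH 7.4. Bath (mM): 138 NaCl, 5.6 KCl, 2.6 CaCl2, 20 TEA-Cl, 5 glucose, 5 HEPES, pH 7.4. 0.1% DMSO bath applied before 10 μM test compound. Inhibition ratios compared by unpaired t-test, n = 5.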

NaV1.4 = NaV1.4 (Homo sapiens, UniProt P35499); test: whole-cell patch-clamp, off-target channel, 10 μM compound; format: cell-based; conditions: for sensitivity of channel to compound: vs 0.1% DMSO
Outline: (§1)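 NaV channels, transiently transfected HEK293T cells, whole-cell, 16–24 h after seeding. Pipette (mM): 140 CsF, 1 EGTA, 10 NaCl, 10 HEPES, pH 7.4. Bath (mM): 140 NaCl, 5 KCl, 2 CaCl2, 1 MgCl2, 10 glucose, 10 HEPES, pH 7.4. Bath with 0.1% DMSO applied before 10 μM test compound. Inhibition ratios compared by unpaired t-test, n = 5.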

KV2.1 = test: whole-cell patch-clamp, off-target channel, 10 μM compound; format: cell-based, Mus musculus; conditions: for sensitivity of channel to compound: vs 0.1% DMSO
Outline: (§2)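 KV channels in transiently transfected HEK293T cells, whole-cell. Pipette (mM): 140 KCl, 2.5 MgCl2, 11 EGTA, 10 HEPES, pH 7.4. Bath (mM): 145 NaCl, 2.8 KCl, 2 CaCl2, 1 MgCl2, 10 glucose, 10 HEPES, pH 7.4. 0.1% DMSO bath applied, then 10 μM test compound. DMSO vs compound inhibition ratio compared by unpaired t-test, n = 5.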

mOtop1/R554A = target: T1, mOtop1/R554A (Mus musculus, UniProt Q80VM9, R554A); test: patch-clamp, mOtop1 mutant; format: cell-based; conditions: for effect of mutating R554 on the compound's action on Otop1: Fig 5I, J
T1 sequence (Q80VM9 1-600 R554A): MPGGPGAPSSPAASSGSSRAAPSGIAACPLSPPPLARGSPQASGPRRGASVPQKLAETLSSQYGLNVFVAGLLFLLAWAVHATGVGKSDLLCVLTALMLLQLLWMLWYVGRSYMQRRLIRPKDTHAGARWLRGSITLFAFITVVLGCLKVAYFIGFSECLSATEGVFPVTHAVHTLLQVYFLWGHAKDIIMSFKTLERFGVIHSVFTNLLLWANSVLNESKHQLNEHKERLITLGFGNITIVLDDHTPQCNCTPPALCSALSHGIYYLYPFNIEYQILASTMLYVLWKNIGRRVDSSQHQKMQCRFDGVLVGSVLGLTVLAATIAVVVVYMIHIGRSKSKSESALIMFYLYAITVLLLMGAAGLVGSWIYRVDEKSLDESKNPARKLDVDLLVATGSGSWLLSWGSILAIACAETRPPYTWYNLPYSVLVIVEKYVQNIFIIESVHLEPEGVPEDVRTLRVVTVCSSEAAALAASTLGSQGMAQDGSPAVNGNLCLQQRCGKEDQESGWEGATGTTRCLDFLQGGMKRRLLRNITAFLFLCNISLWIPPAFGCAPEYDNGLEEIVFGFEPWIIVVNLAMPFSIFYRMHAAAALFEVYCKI

NaV1.3 = NaV1.3 (Rattus norvegicus, UniProt P08104); test: whole-cell patch-clamp, off-target channel, 10 μM compound; format: cell-based; conditions: vs 0.1% DMSO
Sequence of NaV1.3 (P08104 whole entry): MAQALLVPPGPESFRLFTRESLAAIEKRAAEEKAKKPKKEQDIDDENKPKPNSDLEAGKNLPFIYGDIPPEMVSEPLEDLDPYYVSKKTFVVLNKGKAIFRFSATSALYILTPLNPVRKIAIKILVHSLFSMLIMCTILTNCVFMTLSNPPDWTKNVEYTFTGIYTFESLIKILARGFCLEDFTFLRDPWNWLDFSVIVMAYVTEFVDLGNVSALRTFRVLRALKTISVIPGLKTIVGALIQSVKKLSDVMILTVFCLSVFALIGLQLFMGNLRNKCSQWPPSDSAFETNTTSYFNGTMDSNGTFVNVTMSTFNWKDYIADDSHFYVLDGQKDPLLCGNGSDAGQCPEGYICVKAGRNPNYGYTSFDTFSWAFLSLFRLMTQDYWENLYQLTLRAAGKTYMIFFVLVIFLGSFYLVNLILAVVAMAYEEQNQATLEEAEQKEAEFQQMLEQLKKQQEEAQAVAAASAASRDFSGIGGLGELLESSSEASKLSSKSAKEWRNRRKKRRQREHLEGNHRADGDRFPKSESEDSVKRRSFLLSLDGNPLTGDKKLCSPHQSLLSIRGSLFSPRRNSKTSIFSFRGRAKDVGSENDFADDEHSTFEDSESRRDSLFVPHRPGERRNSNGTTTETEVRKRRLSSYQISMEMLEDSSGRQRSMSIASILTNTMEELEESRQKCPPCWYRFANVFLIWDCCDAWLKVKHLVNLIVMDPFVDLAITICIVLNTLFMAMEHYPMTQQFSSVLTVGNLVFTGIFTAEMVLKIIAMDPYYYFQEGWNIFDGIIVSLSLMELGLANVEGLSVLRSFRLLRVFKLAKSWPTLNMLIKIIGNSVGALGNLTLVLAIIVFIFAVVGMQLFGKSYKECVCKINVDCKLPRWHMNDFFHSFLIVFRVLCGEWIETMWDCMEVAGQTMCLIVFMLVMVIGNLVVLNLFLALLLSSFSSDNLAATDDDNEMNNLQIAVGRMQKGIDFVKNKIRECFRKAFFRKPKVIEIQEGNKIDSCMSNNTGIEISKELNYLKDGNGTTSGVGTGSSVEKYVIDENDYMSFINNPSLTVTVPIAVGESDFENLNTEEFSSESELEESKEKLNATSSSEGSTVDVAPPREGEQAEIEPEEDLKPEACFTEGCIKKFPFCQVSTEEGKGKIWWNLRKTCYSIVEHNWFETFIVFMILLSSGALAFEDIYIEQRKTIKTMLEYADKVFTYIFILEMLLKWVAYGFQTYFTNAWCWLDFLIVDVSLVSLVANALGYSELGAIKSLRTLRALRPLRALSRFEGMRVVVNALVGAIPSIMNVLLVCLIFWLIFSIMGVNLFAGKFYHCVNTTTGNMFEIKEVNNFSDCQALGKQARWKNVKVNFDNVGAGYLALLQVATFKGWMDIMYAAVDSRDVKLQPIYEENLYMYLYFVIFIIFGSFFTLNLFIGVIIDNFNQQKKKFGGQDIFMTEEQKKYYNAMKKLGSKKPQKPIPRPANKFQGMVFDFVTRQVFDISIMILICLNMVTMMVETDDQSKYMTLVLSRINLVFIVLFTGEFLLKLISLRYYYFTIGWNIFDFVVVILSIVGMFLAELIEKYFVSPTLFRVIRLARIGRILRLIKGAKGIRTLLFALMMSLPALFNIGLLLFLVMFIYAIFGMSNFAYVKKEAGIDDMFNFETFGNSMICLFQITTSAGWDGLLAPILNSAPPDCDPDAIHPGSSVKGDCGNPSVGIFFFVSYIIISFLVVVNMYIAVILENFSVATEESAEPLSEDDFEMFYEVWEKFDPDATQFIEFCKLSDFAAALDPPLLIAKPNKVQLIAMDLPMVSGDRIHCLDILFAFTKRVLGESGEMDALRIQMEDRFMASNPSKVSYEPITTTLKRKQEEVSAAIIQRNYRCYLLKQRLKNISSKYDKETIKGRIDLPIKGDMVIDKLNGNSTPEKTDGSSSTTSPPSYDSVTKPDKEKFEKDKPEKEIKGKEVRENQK
Outline: as §1

KV3.3 = target: T2, KV3.3 (Mus musculus, UniProt Q63959); test: whole-cell patch-clamp, off-target channel, 10 μM compound; format: cell-based; conditions: vs 0.1% DMSO
T2 sequence (Q63959 1-769): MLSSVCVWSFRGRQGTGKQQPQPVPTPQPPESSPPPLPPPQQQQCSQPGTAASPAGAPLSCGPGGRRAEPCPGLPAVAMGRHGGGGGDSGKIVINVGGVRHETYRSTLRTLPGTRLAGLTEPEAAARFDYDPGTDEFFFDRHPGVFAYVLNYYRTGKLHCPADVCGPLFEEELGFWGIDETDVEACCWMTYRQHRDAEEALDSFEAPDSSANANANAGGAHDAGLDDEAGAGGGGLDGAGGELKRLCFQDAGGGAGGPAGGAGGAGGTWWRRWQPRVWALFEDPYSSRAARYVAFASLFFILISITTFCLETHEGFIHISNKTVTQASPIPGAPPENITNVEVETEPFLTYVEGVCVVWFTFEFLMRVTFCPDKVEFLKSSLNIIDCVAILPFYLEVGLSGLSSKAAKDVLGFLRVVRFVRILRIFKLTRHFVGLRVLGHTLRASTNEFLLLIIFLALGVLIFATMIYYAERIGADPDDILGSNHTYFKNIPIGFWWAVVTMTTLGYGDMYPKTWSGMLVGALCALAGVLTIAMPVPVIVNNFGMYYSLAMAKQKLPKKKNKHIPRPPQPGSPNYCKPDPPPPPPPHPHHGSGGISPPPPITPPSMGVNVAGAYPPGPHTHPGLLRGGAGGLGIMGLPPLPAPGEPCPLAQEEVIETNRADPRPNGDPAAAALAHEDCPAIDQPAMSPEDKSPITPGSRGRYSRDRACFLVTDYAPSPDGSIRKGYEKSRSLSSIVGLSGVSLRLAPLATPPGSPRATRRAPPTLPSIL
Outline: as §2

ASIC3 = target: T3, ASIC3 (Rattus norvegicus, UniProt O35240); test: whole-cell patch-clamp, off-target channel, 10 μM compound; format: cell-based; conditions: vs 0.1% DMSO
T3 sequence (O35240 1-533): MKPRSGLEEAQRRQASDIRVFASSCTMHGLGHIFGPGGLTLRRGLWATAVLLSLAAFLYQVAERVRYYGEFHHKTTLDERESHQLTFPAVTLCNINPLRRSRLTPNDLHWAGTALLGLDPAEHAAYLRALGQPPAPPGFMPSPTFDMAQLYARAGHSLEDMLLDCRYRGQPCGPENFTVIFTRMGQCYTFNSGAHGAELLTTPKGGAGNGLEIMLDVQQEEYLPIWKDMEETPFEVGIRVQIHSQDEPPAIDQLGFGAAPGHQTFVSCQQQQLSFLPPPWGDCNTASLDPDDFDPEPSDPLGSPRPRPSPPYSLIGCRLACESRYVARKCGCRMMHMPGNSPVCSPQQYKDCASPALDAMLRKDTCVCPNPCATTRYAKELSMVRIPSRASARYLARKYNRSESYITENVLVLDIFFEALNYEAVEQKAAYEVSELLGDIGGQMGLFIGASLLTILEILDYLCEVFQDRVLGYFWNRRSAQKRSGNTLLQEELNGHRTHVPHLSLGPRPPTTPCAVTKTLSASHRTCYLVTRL
Outline: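 ASIC channels in transfected HEK293T cells, whole-cell. Pipette (mM): 140 CsF, 11 EGTA, 1 CaCl2, 2 TEA-Cl, 4 MgCl2, 10 HEPES, pH 7.3. NaCl-based bath with 20 mM HEPES (pH 7.4) or 20 mM MES (pH 5.5). 0.1% DMSO bath applied before 10 μM test compound. Inhibition ratios compared by unpaired t-test, n = 5.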

Sequence of CaV2.2 (Q02294 whole entry): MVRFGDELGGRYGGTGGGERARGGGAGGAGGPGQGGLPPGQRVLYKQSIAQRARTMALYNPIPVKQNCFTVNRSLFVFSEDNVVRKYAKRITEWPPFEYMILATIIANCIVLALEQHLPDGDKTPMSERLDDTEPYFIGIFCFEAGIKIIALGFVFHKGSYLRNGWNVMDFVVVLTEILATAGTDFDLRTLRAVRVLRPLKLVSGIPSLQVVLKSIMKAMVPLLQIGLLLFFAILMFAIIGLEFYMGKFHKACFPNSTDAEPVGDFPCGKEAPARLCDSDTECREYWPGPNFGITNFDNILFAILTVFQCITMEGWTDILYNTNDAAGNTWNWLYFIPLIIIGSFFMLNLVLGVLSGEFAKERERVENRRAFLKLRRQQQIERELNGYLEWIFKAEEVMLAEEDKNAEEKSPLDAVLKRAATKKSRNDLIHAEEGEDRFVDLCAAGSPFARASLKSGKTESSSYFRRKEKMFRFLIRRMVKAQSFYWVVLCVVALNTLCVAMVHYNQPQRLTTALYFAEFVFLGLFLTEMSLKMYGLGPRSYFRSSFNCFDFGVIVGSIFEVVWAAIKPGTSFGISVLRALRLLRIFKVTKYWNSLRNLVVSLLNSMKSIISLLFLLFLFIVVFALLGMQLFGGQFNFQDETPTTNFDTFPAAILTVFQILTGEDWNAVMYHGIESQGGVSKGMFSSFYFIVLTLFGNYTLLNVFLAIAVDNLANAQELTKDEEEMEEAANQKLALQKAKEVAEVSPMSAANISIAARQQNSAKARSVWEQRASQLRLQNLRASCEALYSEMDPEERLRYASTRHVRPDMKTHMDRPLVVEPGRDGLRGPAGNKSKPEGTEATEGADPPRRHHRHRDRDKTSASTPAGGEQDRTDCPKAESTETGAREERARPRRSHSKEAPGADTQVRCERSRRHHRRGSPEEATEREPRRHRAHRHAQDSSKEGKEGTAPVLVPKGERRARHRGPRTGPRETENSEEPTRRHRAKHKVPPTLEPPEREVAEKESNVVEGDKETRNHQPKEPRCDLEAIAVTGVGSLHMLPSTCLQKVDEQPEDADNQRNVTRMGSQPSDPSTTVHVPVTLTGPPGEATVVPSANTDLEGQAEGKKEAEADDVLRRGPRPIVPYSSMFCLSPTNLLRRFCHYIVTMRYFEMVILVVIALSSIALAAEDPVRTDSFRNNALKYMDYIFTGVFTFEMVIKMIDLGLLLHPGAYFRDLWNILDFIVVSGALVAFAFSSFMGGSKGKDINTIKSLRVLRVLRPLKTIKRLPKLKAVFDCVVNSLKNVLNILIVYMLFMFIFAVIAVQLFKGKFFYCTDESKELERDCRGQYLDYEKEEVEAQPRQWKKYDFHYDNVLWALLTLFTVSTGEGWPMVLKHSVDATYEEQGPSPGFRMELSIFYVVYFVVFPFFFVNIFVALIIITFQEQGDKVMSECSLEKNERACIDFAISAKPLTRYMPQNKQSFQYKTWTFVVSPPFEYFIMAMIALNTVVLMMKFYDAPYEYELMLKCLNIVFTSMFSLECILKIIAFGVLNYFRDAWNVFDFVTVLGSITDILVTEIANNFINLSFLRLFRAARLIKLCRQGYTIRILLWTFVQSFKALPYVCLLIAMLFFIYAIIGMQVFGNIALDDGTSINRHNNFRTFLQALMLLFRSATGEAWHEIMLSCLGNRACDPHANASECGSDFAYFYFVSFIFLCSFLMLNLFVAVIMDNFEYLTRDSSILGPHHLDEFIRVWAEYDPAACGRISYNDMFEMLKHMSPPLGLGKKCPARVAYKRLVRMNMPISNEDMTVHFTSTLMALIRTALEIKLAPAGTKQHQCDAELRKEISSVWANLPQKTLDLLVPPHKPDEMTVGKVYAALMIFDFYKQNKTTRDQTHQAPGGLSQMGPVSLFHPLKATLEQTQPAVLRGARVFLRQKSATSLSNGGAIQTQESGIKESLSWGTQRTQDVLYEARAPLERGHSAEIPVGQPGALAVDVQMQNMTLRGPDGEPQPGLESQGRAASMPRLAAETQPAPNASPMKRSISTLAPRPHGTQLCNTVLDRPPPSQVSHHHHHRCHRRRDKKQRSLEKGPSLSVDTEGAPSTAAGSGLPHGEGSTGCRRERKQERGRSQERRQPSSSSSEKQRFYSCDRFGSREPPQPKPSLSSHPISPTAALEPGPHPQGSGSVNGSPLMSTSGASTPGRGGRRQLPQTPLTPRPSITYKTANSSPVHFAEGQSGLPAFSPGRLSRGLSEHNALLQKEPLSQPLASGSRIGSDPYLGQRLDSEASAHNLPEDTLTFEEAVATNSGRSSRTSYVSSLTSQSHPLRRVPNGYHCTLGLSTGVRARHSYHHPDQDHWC

Row | Compound | sensitivity of channel to compound (CaV2.2) | sensitivity of channel to compound (NaV1.4) | sensitivity of channel to compound (KV2.1) | effect of mutating R554 on the compound's action on Otop1 (mOtop1/R554A) | sensitivity of channel to compound (NaV1.3) | sensitivity of channel to compound (KV3.3) | sensitivity of channel to compound (ASIC3) | inhibition ratio (CaV2.2) | inhibition ratio (NaV1.4) | inhibition ratio (KV2.1) | response of mutant to MFaN (mOtop1/R554A; 10 μM, pH 5.5) | response of mutant to MFaN (mOtop1/R554A; pHs of 4.5, 5.0, and 6.0)
1 | CC(C)c1noc2ncc(C(=O)c3ccccc3O)cc12 [HIMOP, (2-hydroxyphenyl)-(3-propan-2-yl-5-isoxazolo[5,4-b]pyridinyl)methanone] | completely resistant | completely resistant | completely resistant | did not affect | completely resistant | completely resistant | completely resistant | – | – | – | – | –
2 | Cc1ccc(C(=O)Nc2ccc3ccccc3c2)o1 [MFaN, 5-methyl-N-2-naphthyl-2-furamide] | – | – | – | – | completely resistant | completely resistant | completely resistant | 7.9% | 7.0% | 20.0% | entirely unresponsive; also recorded: completely abolished | completely unresponsive
3 | Cc1cc(NC(=O)c2ccc(Br)o2)ccc1NC(=O)c1ccco1 [B2FAMP, 5-Bromo-N-[4-(2-furoylamino)-3-methylphenyl]-2-furamide] | completely resistant | completely resistant | completely resistant | only partially reduced | completely resistant | completely resistant | completely resistant | – | – | – | – | –
